The target of test [1] is T1, Adenosine deaminase (Bos taurus) (UniProt P56658).
T1 sequence (whole entry): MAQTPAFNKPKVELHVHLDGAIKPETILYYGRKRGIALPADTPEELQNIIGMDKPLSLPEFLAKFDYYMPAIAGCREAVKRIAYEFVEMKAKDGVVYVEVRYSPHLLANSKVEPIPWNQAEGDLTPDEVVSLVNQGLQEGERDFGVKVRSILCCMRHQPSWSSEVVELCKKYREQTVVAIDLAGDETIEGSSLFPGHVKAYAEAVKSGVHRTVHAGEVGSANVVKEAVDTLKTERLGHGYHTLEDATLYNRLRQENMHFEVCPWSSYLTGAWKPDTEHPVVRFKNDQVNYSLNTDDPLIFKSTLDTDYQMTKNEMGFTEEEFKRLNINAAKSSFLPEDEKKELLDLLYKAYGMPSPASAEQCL
The experiment in a line: Kinetic parameter Kcat of compound used as substrate for Adenosine deaminase was evaluated. In short, it runs like this: (§1)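 Calf intestinal mucosa adenosine deaminase (0.15 units) in pH 7.4 phosphate buffer (2 mL) at 25 °C, with substrate at 15-100 µM. Hydrolysis was followed by UV absorbance at 265 nm, and substrate concentration was derived from the absorbance change. Initial rates came from graphical fitting of concentration versus time.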

Test [2] is described as follows: Ratio of kinetic parameter Kcat to that of binding affinity towards adenosine deaminase KM. In short, it runs like this:
as §1

In test [1], `Nc1ncnc2c1ncn2[C@@H]1S[C@H](CO)C=C1F` showed a k cat of 0.94 s⁻¹. Further, the k cat/Km in test [2] stood at 50000 M⁻¹ s⁻¹.

`Nc1ncnc2c1ncn2[C@@H]1O[C@H](CO)[C@@H](O)[C@H]1O`: in test [1], the k cat was found to be 76.4 s⁻¹. For the same compound, the k cat/Km in test [2] came to 3.1e+06 M⁻¹ s⁻¹.

The record behind these values is ChEMBL document CHEMBL1135749, “Stereoselective synthesis and antiviral activity of D-2',3'-didehydro-2',3'-dideoxy-2'-fluoro-4'-thionucleosides” (J Med Chem, 2002).
